How the values were obtained:
[1] = target: Glucagon-like peptide 1 receptor (Homo sapiens, UniProt P43220); test: Agonist activity at human GLP-1 receptor expressed in HEK293 cells assessed as cAMP accumulation after 30 mins by HTRF assay; type: functional, cell-based
Glucagon receptor = Glucagon receptor (Homo sapiens, UniProt P47871); test: Agonist activity at human glucagon receptor expressed in HEK293 cells assessed as cAMP accumulation after 30 mins by HTRF assay; type: functional, cell-based
[2] = Cmax in C57/BL6 mouse at 1 mg/kg, sc by LC-MS/MS analysis; type: ADME, organism-based; parameters: dose 1 mg/kg, route subcutaneous; details: in vivo
Outline: (§1)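 Female C57/Bl6 mice given single 1 mg/kg sc dose; animals sacrificed and blood collected at 0.083, 0.25, 1, 2, 4, 8, 16 and 24 h. Plasma analysed by LC-MS/MS after protein precipitation; parameters from mean plasma concentrations by noncompartmental analysis.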

[3] = Tmax in C57/BL6 mouse at 1 mg/kg, sc by LC-MS/MS analysis; type: ADME, organism-based; details: in vivo; outline: as §1
[4] = AUC in C57/BL6 mouse at 1 mg/kg, sc by LC-MS/MS analysis; type: ADME, organism-based; details: in vivo; outline: as §1
[5] = Half life in C57/BL6 mouse at 1 mg/kg, sc by LC-MS/MS analysis; type: ADME, organism-based; details: in vivo; outline: as §1

Glucagon receptor, sequence (P47871 whole entry): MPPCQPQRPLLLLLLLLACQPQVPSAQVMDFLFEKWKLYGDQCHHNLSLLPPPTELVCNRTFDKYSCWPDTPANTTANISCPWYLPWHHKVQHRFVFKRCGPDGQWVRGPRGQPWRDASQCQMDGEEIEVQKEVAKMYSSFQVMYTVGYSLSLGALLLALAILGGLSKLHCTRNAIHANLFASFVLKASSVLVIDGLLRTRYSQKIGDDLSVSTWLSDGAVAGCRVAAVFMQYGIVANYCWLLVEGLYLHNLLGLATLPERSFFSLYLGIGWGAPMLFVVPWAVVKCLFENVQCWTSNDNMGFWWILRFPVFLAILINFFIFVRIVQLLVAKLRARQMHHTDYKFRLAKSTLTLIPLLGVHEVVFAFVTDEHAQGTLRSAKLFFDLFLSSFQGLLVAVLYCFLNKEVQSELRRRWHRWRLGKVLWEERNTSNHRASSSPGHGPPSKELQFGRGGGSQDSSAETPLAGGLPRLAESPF
Glucagon-like peptide 1 receptor, sequence (P43220 whole entry): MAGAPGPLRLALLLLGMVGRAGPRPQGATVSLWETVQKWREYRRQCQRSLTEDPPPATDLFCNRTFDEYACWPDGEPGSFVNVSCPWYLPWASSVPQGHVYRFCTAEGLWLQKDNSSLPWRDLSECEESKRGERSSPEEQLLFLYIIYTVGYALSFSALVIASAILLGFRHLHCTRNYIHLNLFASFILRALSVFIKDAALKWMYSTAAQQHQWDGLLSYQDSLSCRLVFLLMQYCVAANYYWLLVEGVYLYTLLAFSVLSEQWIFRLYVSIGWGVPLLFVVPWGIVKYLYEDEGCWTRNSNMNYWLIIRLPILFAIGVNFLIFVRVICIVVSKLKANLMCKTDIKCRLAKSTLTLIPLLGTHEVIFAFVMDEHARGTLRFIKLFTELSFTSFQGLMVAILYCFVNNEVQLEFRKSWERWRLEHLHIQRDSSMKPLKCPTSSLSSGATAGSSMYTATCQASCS

For `CCCCCCCCCCCCCCCC(=O)N[C@@H](CCC(=O)NCCCC[C@H](NC(=O)[C@H](CO)NC(=O)[C@@H]1CCCN1C(=O)[C@@H]1CCCN1C(=O)[C@@H]1CCCN1C(=O)[C@H](C)NC(=O)CNC(=O)[C@H](CO)NC(=O)[C@H](CO)NC(=O)[C@@H]1CCCN1C(=O)CNC(=O)CNC(=O)[C@H](CC(N)=O)NC(=O)[C@H](CCCCN)NC(=O)[C@H](CC(C)C)NC(=O)[C@H](Cc1c[nH]c2ccccc12)NC(=O)[C@H](CCC(=O)O)NC(=O)[C@@H](NC(=O)[C@H](Cc1ccccc1)NC(=O)[C@H](CC(=O)O)NC(=O)[C@H](CCC(N)=O)NC(=O)[C@H](C)NC(=O)[C@H](CCCNC(=N)N)NC(=O)[C@H](CCCNC(=N)N)NC(=O)[C@H](CO)NC(=O)[C@H](CC(=O)O)NC(=O)[C@H](CCSC)NC(=O)[C@H](CCC(N)=O)NC(=O)[C@H](CCCCN)NC(=O)[C@H](CO)NC(=O)[C@H](CC(C)C)NC(=O)[C@H](CC(=O)O)NC(=O)[C@H](CO)NC(=O)[C@@H](NC(=O)[C@H](Cc1ccccc1)NC(=O)[C@@H](NC(=O)CNC(=O)[C@H](CCC(N)=O)NC(=O)[C@H](CO)NC(=O)[C@@H](N)Cc1cnc[nH]1)[C@@H](C)O)[C@H](C)O)[C@@H](C)CC)C(N)=O)C(N)=O`, which EC50 [1] is on record?
Its EC50 is 0.0052 nM.

What about the EC50 (Glucagon receptor) of the same compound?
Its EC50 is 0.0062 nM.

And the Cmax [2]?
Its Cmax is 3450 ng/mL.

And the Tmax [3]?
Its Tmax is 2 h.

What about the AUC [4] of the same compound?
Its AUC is 17000 ng·h/mL.

And the half-life [5]?
The half-life was 2.2 h.

Which EC50 [1] does the source give for `CC[C@H](C)[C@H](NC(=O)[C@H](Cc1ccccc1)NC(=O)[C@H](CC(C)C)NC(=O)[C@H](CCCNC(=N)N)NC(=O)[C@@H](NC(=O)[C@H](CCCNC(=N)N)NC(=O)[C@H](CCCNC(=N)N)NC(=O)[C@H](CO)NC(=O)[C@H](CC(=O)O)NC(=O)[C@H](CCSC)NC(=O)[C@H](CCC(N)=O)NC(=O)[C@H](CCCCN)NC(=O)[C@H](CO)NC(=O)[C@H](CC(C)C)NC(=O)[C@H](CC(=O)O)NC(=O)[C@H](CO)NC(=O)[C@@H](NC(=O)[C@H](Cc1ccccc1)NC(=O)[C@@H](NC(=O)CNC(=O)[C@H](CCC(=O)O)NC(=O)CNC(=O)[C@@H](N)Cc1cnc[nH]1)[C@@H](C)O)[C@@H](C)O)C(C)C)C(=O)N[C@@H](CCC(=O)O)C(=O)N[C@@H](Cc1c[nH]c2ccccc12)C(=O)N[C@@H](CC(C)C)C(=O)N[C@@H](CCCCN)C(=O)N[C@@H](CC(N)=O)C(=O)NCC(=O)NCC(=O)N1CCC[C@H]1C(=O)N[C@@H](CO)C(=O)N[C@@H](CO)C(=O)NCC(=O)N[C@@H](C)C(=O)N1CCC[C@H]1C(=O)N1CCC[C@H]1C(=O)N1CCC[C@H]1C(=O)N[C@@H](CO)C(N)=O` here?
The EC50 was 0.0018 nM.

And the EC50 (Glucagon receptor)?
The EC50 was 58000 nM.

Which results are given for `CCCCCCCCCCCCCCCC(=O)N[C@@H](CCC(=O)NCCCC[C@H](NC(=O)[C@@H]1CCCN1C(=O)[C@@H]1CCCN1C(=O)[C@@H]1CCCN1C(=O)[C@H](C)NC(=O)CNC(=O)[C@H](CO)NC(=O)[C@H](CO)NC(=O)[C@@H]1CCCN1C(=O)CNC(=O)CNC(=O)[C@H](CC(N)=O)NC(=O)[C@H](CCCCN)NC(=O)[C@H](CC(C)C)NC(=O)[C@H](Cc1c[nH]c2ccccc12)NC(=O)[C@H](CCC(=O)O)NC(=O)[C@@H](NC(=O)[C@H](Cc1ccccc1)NC(=O)[C@H](CC(=O)O)NC(=O)[C@H](CCC(N)=O)NC(=O)[C@H](C)NC(=O)[C@H](CCCNC(=N)N)NC(=O)[C@H](CCCNC(=N)N)NC(=O)[C@H](CO)NC(=O)[C@H](CC(=O)O)NC(=O)[C@H](CCSC)NC(=O)[C@H](CCC(N)=O)NC(=O)[C@H](CCCCN)NC(=O)[C@H](CO)NC(=O)[C@H](CC(C)C)NC(=O)[C@H](CC(=O)O)NC(=O)[C@H](CO)NC(=O)[C@@H](NC(=O)[C@H](Cc1ccccc1)NC(=O)[C@@H](NC(=O)CNC(=O)[C@H](CCC(N)=O)NC(=O)[C@H](CO)NC(=O)[C@@H](N)Cc1cnc[nH]1)[C@@H](C)O)[C@@H](C)O)[C@@H](C)CC)C(N)=O)C(N)=O`?
EC50 [1]: 0.0058 nM; EC50 (Glucagon receptor): 0.0063 nM

For `CC[C@H](C)[C@H](NC(=O)[C@H](Cc1ccccc1)NC(=O)[C@H](CC(C)C)NC(=O)[C@H](CCCNC(=N)N)NC(=O)[C@@H](NC(=O)[C@H](C)NC(=O)[C@H](CCC(=O)O)NC(=O)[C@H](CCC(=O)O)NC(=O)[C@H](CCC(=O)O)NC(=O)[C@H](CCSC)NC(=O)[C@H](CCC(N)=O)NC(=O)[C@H](CCCCN)NC(=O)[C@H](CO)NC(=O)[C@H](CC(C)C)NC(=O)[C@H](CC(=O)O)NC(=O)[C@H](CO)NC(=O)[C@@H](NC(=O)[C@H](Cc1ccccc1)NC(=O)[C@@H](NC(=O)CNC(=O)[C@H](CCC(=O)O)NC(=O)CNC(=O)[C@@H](N)Cc1cnc[nH]1)[C@@H](C)O)[C@@H](C)O)C(C)C)C(=O)N[C@@H](CCC(=O)O)C(=O)N[C@@H](Cc1c[nH]c2ccccc12)C(=O)N[C@@H](CC(C)C)C(=O)N[C@@H](CCSC)C(=O)N[C@@H](CC(N)=O)C(=O)N[C@H](C(=O)N[C@@H](CCCCN)C(=O)N[C@@H](CCCNC(=N)N)C(=O)N[C@@H](CC(N)=O)C(=O)N[C@@H](CCCNC(=N)N)C(=O)NCC(=O)N[C@@H](C)C(=O)N1CCC[C@H]1C(=O)N1CCC[C@H]1C(=O)N1CCC[C@H]1C(=O)N[C@@H](CO)C(N)=O)[C@@H](C)O`, which EC50 [1] is on record?
The EC50 was 0.0012 nM.

And the EC50 (Glucagon receptor)?
Its EC50 is over 100000 nM.

For “H-HGEGTFTSDLSKQMDSRRAQDFVEWLKNGGPSSGAPPPS-NH2”, which EC50 [1] is on record?
Its EC50 is 0.0222 nM.

And the EC50 (Glucagon receptor)?
The EC50 was 10000 nM.

With “H-HGEGTFTSDLSKQMDSRRAQDFVQWLKNGGPSSGAPPPS-NH2” as the compound, how does the EC50 [1] read?
The EC50 was 0.0558 nM.

And the EC50 (Glucagon receptor)?
The EC50 was 42000 nM.

Which EC50 (Glucagon receptor) does the source give for “H-HSEGTFTSDLSKQMDSRRAQDFIEWLKNGGPSSGAPPPS-NH2” here?
The EC50 was 170 nM.

With H-HSQGTFTSDLSKQMDSRRAQDFIEWLKNG-NH2 as the compound, how does the EC50 [1] read?
Its EC50 is 0.0082 nM.

What about the EC50 (Glucagon receptor) of the same compound?
Its EC50 is 0.0019 nM.

What does the source list for H-HSQGTFTSDLSKQMDSRRAQDFIEWLKNGGPSS-NH2?
EC50 [1]: 0.0153 nM; EC50 (Glucagon receptor): 0.0089 nM

With “H-HSQGTFTSDLSKQMDSRRAQDFIEWLKNGGPSSNNIA-NH2” as the compound, how does the EC50 [1] read?
The EC50 was 0.0172 nM.

What about the EC50 (Glucagon receptor) of the same compound?
Its EC50 is 0.0156 nM.

Which results are given for “H-HSQGTFTSDLSKQMEEEAVRLFIEWLMNTKRNRGAPPPS-NH2”?
EC50 [1]: 0.0022 nM; EC50 (Glucagon receptor): 1.24 nM
